Experimental data taken from ChEMBL document CHEMBL1155493, “Synthesis of new cis-fused tetrahydrochromeno[4,3-b]quinolines and their antiproliferative activity studies against MDA-MB-231 and MCF-7 breast cancer cell lines” (Bioorg Med Chem Lett, 2010).
pIC50: −log10 of the molar value.

Legend:
MDA-MB-231 = assay: Antiproliferative activity against human MDA-MB-231 cells by MTT assay; assay type: functional, cell-based
Procedure, shortened: (§1)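 MTT read-out following an earlier published protocol; IC50 values reported, with tamoxifen as the reference compound.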

MCF7 = assay: Antiproliferative activity against human MCF7 cells by MTT assay; assay type: functional, cell-based; procedure, shortened: as §1

Row | Compound | pIC50 (MDA-MB-231) | pIC50 (MCF7)
1 | Cc1oc2c3c(ccc2c(=O)c1-c1ccccc1)OC[C@H]1[C@@H]3Nc2ccccc2C1(C)C | < 4.00 | < 4.00
2 | Cc1ccc2c(c1)C(C)(C)[C@H]1COc3ccc4c(=O)c(C)coc4c3[C@H]1N2 | < 4.00 | 4.99
3 | COc1ccc2c(c1)C(C)(C)[C@H]1COc3ccc4c(=O)c(C)c(C)oc4c3[C@H]1N2 | < 4.00 | < 4.00
4 | Cc1oc2c3c(ccc2c(=O)c1C)OC[C@H]1[C@@H]3Nc2cc3ccccc3cc2C1(C)C | < 4.00 | < 4.00
5 | Cc1ccc2c(c1)C(C)(C)[C@H]1COc3ccc4c(=O)c(-c5ccccc5)c(C)oc4c3[C@H]1N2 | < 4.00 | 5.00

More lines, now with the values ahead:

Row | pIC50 (MDA-MB-231) | pIC50 (MCF7) | Compound
6 | < 4.00 | 4.03 | Cc1ccc2c(c1)C(C)(C)[C@H]1COc3ccc4c(=O)c(C)c(C)oc4c3[C@H]1N2
7 | < 4.00 | < 4.00 | Cc1oc2c3c(ccc2c(=O)c1C)OC[C@H]1[C@@H]3Nc2ccccc2C1(C)C
8 | 4.03 | 5.02 | Cc1coc2c3c(ccc2c1=O)OC[C@H]1[C@@H]3Nc2ccccc2C1(C)C
9 | 5.03 | 5.05 | Cc1coc2c3c(ccc2c1=O)OC[C@H]1[C@@H]3Nc2cc3ccccc3cc2C1(C)C
10 | 6.18 | 6.00 | CC/C(=C(\c1ccccc1)c1ccc(OCCN(C)C)cc1)c1ccccc1 [TAMOXIFEN]
